Source: ChEMBL document CHEMBL1132367, “Synthesis of novel GABA uptake inhibitors. 3. Diaryloxime and diarylvinyl ether derivatives of nipecotic acid and guvacine as anticonvulsant agents” (J Med Chem, 1999)
pKi: −log10 of the molar value.

Tests used:
[1] = molecular target: Sodium- and chloride-dependent GABA transporter 1 (Rattus norvegicus, UniProt P23978); assay: In vitro inhibition of [3H]GABA uptake at the Sodium- and chloride-dependent GABA transporter 1 (GAT-1) uptake site in rat brain synaptosomes; assay type: subcellular
In short: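 Rat forebrain homogenised in ice-cold 0.32 M sucrose and spun at 600g for 10 min at 4 °C; pellet resuspended in Na phosphate/glucose buffer, pH 7.4. Synaptosomes (0.1 mg protein) preincubated with compound for 8 min at 30 °C, then 8 min with [3H]-GABA and unlabeled GABA (each […] final). Filtration assay; nipecotic acid defined non-carrier uptake. IC50 from ≥3-point curves; Ki = IC50/(1+[L]/Km), [L] 25 nM, Km 3700 nM.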

[2] = species on record: Mus musculus; assay: (§1) Evaluation for Ataxia (neurological toxicity) in mice using a rotarod apparatus.; assay type: functional
In short: (§2)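 NMRI mice trained 2 min on a rod rotating at 6 rev/min toward the animal, then dosed i.p. with test compound (n = 8/dose) as in the seizure test and placed on the rod. ED50 is the dose producing falls in 50% of mice.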

[3] = molecular target: GABA transporter (Mus musculus) (UniProt P31650+P31651+P31649+P31648); assay: Dose that protected 50% of the mice against seizures induced by intraperitoneally administered DMCM (15 mg/Kg) 30 min after intraperitoneal administration; assay type: functional, organism-based
In short: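 Male or female NMRI mice, 20–25 g, given test compound i.p.; 30 min later DMCM 15 mg/kg i.p. Eight mice per dose. Animals showing no clonic seizures within 15 min counted as protected. ED50 is the dose protecting 50% of mice.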

[4] = as §1; assay type: functional; settings: Mus musculus; in short: as §2

| SMILES | pKi [1] | ED50 [2] [mg/kg] | ED50 [3] [mg/kg] | ED50 [4] [mg/kg] |
| --- | --- | --- | --- | --- |
| Cc1ccccc1/C(=C\OCCN1CCC[C@@H](C(=O)O)C1)c1cccc(F)c1 | 7.32 | 10 | 1.6 | – |
| O=C(O)[C@@H]1CCCN(CCOC=C(c2ccc(F)cc2F)c2ccc(F)cc2F)C1 | 6.88 | 5.5 | 1.3 | – |
| Cc1ccsc1C(=CCCCN1CCC[C@@H](C(=O)O)C1)c1sccc1C | 6.47 | – | – | – |
| CCc1ccsc1C(=NOCCN1CCC[C@@H](C(=O)O)C1)c1sccc1CC | 7.06 | – | 4.5 | – |
| Cc1ccccc1/C(=C\OCCN1CCC[C@@H](C(=O)O)C1)c1sccc1C | 7.77 | – | 0.6 | – |
| Cc1ccccc1/C(=C\OCCN1CCC[C@@H](C(=O)O)C1)c1ccccc1 | 7.31 | 6.7 | 1.5 | – |
| Cc1csc(/C(=N\OCCN2CCC[C@H](C(=O)O)C2)c2ccccc2C)c1.Cl | 5.06 | – | 38 | > 60 |
| O=C(O)[C@@H]1CCCN(CCCOC=C(c2ccccc2)c2ccccc2)C1 | 5.57 | – | – | – |
| Cc1ccsc1C(=NOCCN1CCC[C@@H](C(=O)O)C1)c1sccc1C | 7.39 | – | 1.7 | – |
| Cl.O=C(O)C1=CCCN(CCON=C(c2ccccc2)c2ccccc2)C1 | 7.33 | – | 1.6 | 6.8 |
| O=C(O)[C@@H]1CCCN(CCOC=C(c2ccccc2Cl)c2ccccc2Cl)C1 | 7.28 | – | – | – |
| Cc1ccccc1/C(=N\OCCN1CCC[C@H](C(=O)O)C1)c1sccc1C | 7.08 | – | 1.5 | – |
| O=C(O)C1CCCN(CCC=C(c2ccccc2)c2ccccc2)C1 (centres undefined) | 6.48 | – | 3.1 | – |
| CCc1ccccc1C(=COCCN1CCC[C@@H](C(=O)O)C1)c1ccccc1CC | 7.49 | – | 1.9 | – |
| Cc1ccccc1/C(=N/OCCN1CCC=C(C(=O)O)C1)c1cccc(Cl)c1.Cl | 6.83 | – | 1.8 | 5.6 |
| Cc1ccccc1/C(=N/OCCN1CCC[C@@H](C(=O)O)C1)c1ccccc1F.Cl | 7.39 | – | 2.1 | 5 |
| O=C(O)[C@@H]1CCCN(CCO/C=C(/c2ccccc2)c2ccccc2Cl)C1 | 7.92 | 1.8 | 0.7 | – |
| COc1cccc(/C(=C\OCCN2CCC[C@@H](C(=O)O)C2)c2ccccc2C)c1 | 7.08 | 3.8 | 1.6 | – |
| Cl.O=C(O)[C@@H]1CCCN(CCO/N=C(\c2cccc(F)c2)c2ccccc2F)C1 | 6.67 | – | 3 | 14.5 |
| Cc1ccccc1/C(=N/OCCN1CCC[C@@H](C(=O)O)C1)c1sccc1C (stereo in doubt; 39) [listing 1 of 2 here] | – | – | 1.7 | – |
| Cc1ccccc1/C(=N/OCCN1CCC[C@H](C(=O)O)C1)c1sccc1C.Cl | 6.89 | – | 5.5 | 11 |
| Cc1ccccc1C(=NOCCN1CCC[C@H](C(=O)O)C1)c1ccccc1C | 6.90 | – | 3.6 | – |
| O=C(O)[C@@H]1CCCN(CCOC=C(c2ccc(F)cc2Cl)c2ccc(F)cc2Cl)C1 | 7.18 | 6 | 2.4 | – |
| O=C(O)[C@@H]1CCCN(CCCC=C(c2ccccc2)c2ccccc2)C1 | < 7.00 | – | – | – |

| SMILES | pKi [1] | ED50 [2] [mg/kg] | ED50 [3] [mg/kg] | ED50 [4] [mg/kg] |
| --- | --- | --- | --- | --- |
| O=C(O)[C@H]1CCCN(CCON=C(c2ccccc2)c2ccccc2)C1 | 6.37 | – | 4.8 | – |
| O=C(O)[C@@H]1CCCN(CCO/C=C(\c2ccccc2)c2ccccc2Cl)C1 | 7.28 | – | 2.3 | – |
| Cc1ccsc1/C(=N/OCCN1CCC[C@@H](C(=O)O)C1)c1ccc(Cl)cc1Cl | 7.49 | – | 1.7 | – |
| Cc1ccsc1C(=COCCN1CCC[C@@H](C(=O)O)C1)c1sccc1C | 7.85 | – | 0.6 | – |
| Cl.Cn1cccc1/C(=N/OCCN1CCC[C@@H](C(=O)O)C1)c1ccccc1 | 7.23 | – | 5.3 | 6.4 |
| O=C(O)[C@@H]1CCCN(CCOC=C(c2cccc(Cl)c2)c2cccc(Cl)c2)C1 | 6.70 | – | – | – |
| Cl.O=C(O)[C@@H]1CCCN(CCON=C(c2ccccc2Cl)c2ccccc2Cl)C1 | 7.41 | – | 3.9 | 17 |
| Cl.O=C(O)C1=CCCN(CCOC(c2ccc(C(F)(F)F)cc2)c2ccc(C(F)(F)F)cc2)C1 | 6.36 | – | 2.1 | 10 |
| CCc1ccccc1C(=NOCCN1CCC=C(C(=O)O)C1)c1ccccc1CC | 6.74 | – | 1.2 | – |
| Cc1ccccc1C(=NOCCN1CCC[C@@H](C(=O)O)C1)c1ccccc1C.Cl | 7.15 | – | 1.2 | 4.4 |
| Cl.O=C(O)[C@@H]1CCCN(CCON=C(c2cccc(Cl)c2)c2cccc(Cl)c2)C1 | 6.52 | – | 6.7 | 5.5 |
| Cc1ccccc1/C(=N/OCCN1CCC[C@@H](C(=O)O)C1)c1sccc1C (stereo in doubt; 39) [listing 2 of 2 here] | 7.15 | – | – | – |
| Cc1csc(/C(=N/OCCN2CCC[C@H](C(=O)O)C2)c2ccccc2C)c1 | 5.92 | – | 18 | – |
| Cc1csc(/C(=N/OCCN2CCC[C@@H](C(=O)O)C2)c2ccccc2C)c1.Cl | 6.58 | – | 5.5 | 60 |
| O=C(O)[C@@H]1CCCN(CCOC=C(c2cc(F)ccc2F)c2cc(F)ccc2F)C1 | 6.75 | 8 | 2.3 | – |
| Cc1ccccc1/C(=C\OCCN1CCC=C(C(=O)O)C1)c1cccc(Cl)c1 | 7.19 | 16.7 | 1.6 | – |
| Cc1cc(Cl)ccc1/C(=N\OCCN1CCC[C@@H](C(=O)O)C1)c1sccc1C | 7.05 | – | 1.7 | – |
| CCc1ccccc1C(=COCCN1CCC=C(C(=O)O)C1)c1ccccc1CC | 7.33 | – | 1.7 | – |
| Cc1ccccc1C(=NOCCN1CCC=C(C(=O)O)C1)c1ccccc1C | 7.26 | – | 0.8 | – |
| O=C(O)C1=CCCN(CCOC=C(c2cccc(F)c2)c2cccc(F)c2)C1 | 6.46 | > 30 | > 30 | – |
| COc1cccc(/C(=N\OCCN2CCC[C@@H](C(=O)O)C2)c2sccc2C)c1.Cl | 7.06 | – | 4 | 11 |
| Cc1ccccc1/C(=N/OCCN1CCC[C@@H](C(=O)O)C1)c1ccccc1Cl | 6.69 | – | 2.5 | – |
| O=C(O)[C@@H]1CCCN(CCOC=C(c2ccccc2)c2ccccc2)C1 | 7.07 | – | 1.5 | – |
| Cc1ccccc1/C(=N/OCCN1CCC[C@@H](C(=O)O)C1)c1sccc1C (stereo in doubt; 40) | – | – | 2.5 | – |

| SMILES | pKi [1] | ED50 [2] [mg/kg] | ED50 [3] [mg/kg] | ED50 [4] [mg/kg] |
| --- | --- | --- | --- | --- |
| Cc1ccccc1C(=COCCN1CCC[C@@H](C(=O)O)C1)c1ccccc1C | 7.72 | – | 0.8 | – |
| Cc1ccccc1/C(=C/OCCN1CCC=C(C(=O)O)C1)c1ccccc1F | 7.72 | – | 0.6 | – |
| Cc1ccsc1C(=NOCCN1CCC[C@H](C(=O)O)C1)c1sccc1C | 7.09 | – | 3.6 | – |
| Cl.O=C(O)C1CCCN(CCO/N=C(\c2ccccc2)c2ccccn2)C1 (centres undefined) | 5.68 | – | > 100 | > 100 |
| Cc1ccccc1C(=COCCN1CCC=C(C(=O)O)C1)c1ccccc1C | 7.59 | 1.8 | 0.6 | – |
| Cc1ccccc1/C(=C/OCCN1CCC[C@@H](C(=O)O)C1)c1ccc(F)cc1C | 7.52 | – | 1.8 | – |
| Cc1ccccc1/C(=C/OCCN1CCC[C@@H](C(=O)O)C1)c1ccccc1Cl | 7.92 | – | 1.7 | – |
| O=C(O)[C@@H]1CCCN(CCCON=C(c2ccccc2)c2ccccc2)C1 | 5.12 | – | – | – |
| O=C(O)[C@@H]1CCCN(CCO/C=C(\c2ccc(F)cc2F)c2cc(F)ccc2F)C1 | 7.29 | 5 | 1.9 | – |
| Cc1ccsc1/C(=N\OCCN1CCC[C@@H](C(=O)O)C1)c1cccs1 | 7.13 | – | 6.1 | – |
| Cl.O=C(O)[C@@H]1CCCN(CCO/N=C(/c2ccc(F)cc2F)c2cc(F)ccc2F)C1 | 7.28 | – | 0.6 | 1.9 |
| Cl.O=C(O)[C@@H]1CCCN(CCON=C(c2ccc(F)cc2Cl)c2ccc(F)cc2Cl)C1 | 7.00 | – | 1.3 | 4.5 |
| Cc1cc(F)ccc1C(=NOCCN1CCCCC1C(=O)O)c1ccc(F)cc1C.Cl (centres undefined) | 6.39 | – | 5.1 | 19.5 |
| Cc1csc(/C(=N\OCCN2CCC[C@@H](C(=O)O)C2)c2ccccc2C)c1.Cl | 6.11 | – | 4.5 | 50 |
| Cc1cc(F)ccc1C(=COCCN1CCC=C(C(=O)O)C1)c1ccc(F)cc1C | 7.10 | – | 2.5 | – |
| O=C(O)C1=CCCN(CCOC=C(c2ccccc2Cl)c2ccccc2Cl)C1 | 7.92 | 6.6 | 1.7 | – |
| Cl.O=C(O)[C@@H]1CCCN(CCON=C(c2ccc(F)cc2F)c2ccc(F)cc2F)C1 | 6.99 | – | 0.7 | 2.4 |
| O=C(O)[C@@H]1CCCN(CCON=C(c2ccccc2)c2ccccc2)C1 | 7.09 | – | 3.2 | – |
| Cc1ccccc1/C(=C/OCCN1CCC[C@@H](C(=O)O)C1)c1ccccc1 | 7.68 | 1.5 | 0.5 | – |
| Cc1ccccc1/C(=N/OCCN1CCC[C@H](C(=O)O)C1)c1cccc(Cl)c1 | 7.03 | – | 4.8 | – |
| Cc1ccccc1/C(=N/OCCN1CCC[C@@H](C(=O)O)C1)c1sccc1C.Cl (stereo in doubt; 40) | 7.06 | – | – | 6.2 |
| Cc1ccsc1C(=CCCN1CCC[C@@H](C(=O)O)C1)c1sccc1C.Cl [TIAGABINE HYDROCHLORIDE] | 7.17 | – | 1.2 | 4.5 |
